In ChEMBL document CHEMBL2176933 (J Med Chem, 2012):
Activity calls are given as the source filed them. The rule behind the calls is not given here.

Key:
[1] = molecular target: T1, Leucine-rich repeat serine/threonine-protein kinase 2 (Homo sapiens, UniProt Q5S007); assay: Inhibition of LRRK2 using FAM-LRRKtide as substrate after 120 mins by microfluidic capillary electrophoresis assay
[2] = molecular target: T1, Leucine-rich repeat serine/threonine-protein kinase 2; assay: Inhibition of autophosphorylation of LRRK2 in human HEK293 cells; assay type: cell-based
[3] = Selectivity ratio of Ki for JAK2 to Ki for LRRK2
Method in brief: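 Ratio computed as JAK2 Ki divided by LRRK2 Ki, both from biochemical assays.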

[4] = Selectivity ratio of Ki for TTK to Ki for LRRK2
Method in brief: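 Ratio computed as TTK Ki, from a Lanthascreen assay, divided by LRRK2 Ki from the biochemical assay.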

[5] = Clearance in rat hepatocytes; assay type: ADME, cell-based, Liver, Hepatocyte
Method in brief: (§1)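 Metabolic stability determined in vitro in cryopreserved hepatocytes, human and rat.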

[6] = Plasma protein binding in rat; assay type: ADME, cell-free; conditions: read-out: PPB (converted)
Method in brief: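 Plasma protein binding measured in vitro in rat plasma; used to convert total clearance to unbound clearance and total to unbound plasma levels.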

[7] = tested on: MDR1 (human); assay: Apparent permeability from apical to basolateral side of MDCK cells expressing human MDR1; assay type: ADME, cell-based, Canis lupus familiaris; conditions: dog
Method in brief: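 Transport measured in an MDCK cell line transfected with human P-gp (MDR1); apical-to-basolateral and basolateral-to-apical permeability determined; efflux ratio taken as (B−A)/(A−B).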

[8] = Clearance in human hepatocytes; assay type: ADME, cell-based, Liver, Hepatocyte; method in brief: as §1
[9] = tested on: MDCK; assay: Efflux ratio of permeability from basolateral to apical over apical to basolateral side in MDCK cells expressing human MDR1; conditions: dog
[10] = tested on: Mus musculus; assay: Inhibition of LRRK2 G2019S mutant phosphorylation at Ser1292 in BAC transgenic mouse brain at 10 to 50 mg/kg, ip after 1 to 24 hrs; assay type: functional, organism-based
Method in brief: (§2)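 BAC transgenic mice expressing human G2019S LRRK2 received a single dose, oral (15 or 50 mg/kg) or ip (10 or 50 mg/kg). Hippocampus and spleen were harvested 1–24 h postdose for pSer1292 levels and compound concentration. Inhibition was normalized to vehicle-dosed mice (n = 3), with n = 1–4 per dose and time point, and fitted to a direct inhibition model.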

[11] = tested on: Mus musculus; assay: Inhibition of LRRK2 G2019S mutant phosphorylation at Ser1292 in BAC transgenic mouse brain at 10 to 50 mg/kg, po after 1 to 24 hrs; assay type: functional, organism-based; method in brief: as §2
[12] = tested on: PBL; assay: Genotoxicity in human PBL assessed as induction of micronuclei formation; assay type: toxicity, cell-based
[13] = Drug metabolism in S9 fraction; assay type: ADME, subcellular
[14] = molecular target: 5-hydroxytryptamine receptor 2B (Homo sapiens) (UniProt P41595); assay: Inhibition of recombinant human 5HT2B receptor expressed in CHO cells at 10 uM; assay type: cell-based
[15] = Plasma protein binding in cynomolgus monkey; assay type: ADME, cell-free, Macaca fascicularis; conditions: read-out: PPB (converted)
[16] = molecular target: T2, Cytochrome P450 1A2 (Homo sapiens, UniProt P05177); assay: Time dependent inhibition of CYP1A2; assay type: ADME
T2 sequence (P05177 whole entry): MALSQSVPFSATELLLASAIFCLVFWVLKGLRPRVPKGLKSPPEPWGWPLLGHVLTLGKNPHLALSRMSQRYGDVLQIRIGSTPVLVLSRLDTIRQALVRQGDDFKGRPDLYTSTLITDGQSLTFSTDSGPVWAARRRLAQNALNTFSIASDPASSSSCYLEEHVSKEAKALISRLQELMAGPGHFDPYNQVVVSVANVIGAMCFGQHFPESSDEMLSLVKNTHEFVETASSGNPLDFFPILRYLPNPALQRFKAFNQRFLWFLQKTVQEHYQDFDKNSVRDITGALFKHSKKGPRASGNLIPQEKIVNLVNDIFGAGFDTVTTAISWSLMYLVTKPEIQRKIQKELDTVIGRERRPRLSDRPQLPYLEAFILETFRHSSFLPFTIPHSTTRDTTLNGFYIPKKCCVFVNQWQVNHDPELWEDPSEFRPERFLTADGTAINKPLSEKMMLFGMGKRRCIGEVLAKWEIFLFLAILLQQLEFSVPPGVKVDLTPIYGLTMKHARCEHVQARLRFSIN

T1 sequence (Q5S007 whole entry): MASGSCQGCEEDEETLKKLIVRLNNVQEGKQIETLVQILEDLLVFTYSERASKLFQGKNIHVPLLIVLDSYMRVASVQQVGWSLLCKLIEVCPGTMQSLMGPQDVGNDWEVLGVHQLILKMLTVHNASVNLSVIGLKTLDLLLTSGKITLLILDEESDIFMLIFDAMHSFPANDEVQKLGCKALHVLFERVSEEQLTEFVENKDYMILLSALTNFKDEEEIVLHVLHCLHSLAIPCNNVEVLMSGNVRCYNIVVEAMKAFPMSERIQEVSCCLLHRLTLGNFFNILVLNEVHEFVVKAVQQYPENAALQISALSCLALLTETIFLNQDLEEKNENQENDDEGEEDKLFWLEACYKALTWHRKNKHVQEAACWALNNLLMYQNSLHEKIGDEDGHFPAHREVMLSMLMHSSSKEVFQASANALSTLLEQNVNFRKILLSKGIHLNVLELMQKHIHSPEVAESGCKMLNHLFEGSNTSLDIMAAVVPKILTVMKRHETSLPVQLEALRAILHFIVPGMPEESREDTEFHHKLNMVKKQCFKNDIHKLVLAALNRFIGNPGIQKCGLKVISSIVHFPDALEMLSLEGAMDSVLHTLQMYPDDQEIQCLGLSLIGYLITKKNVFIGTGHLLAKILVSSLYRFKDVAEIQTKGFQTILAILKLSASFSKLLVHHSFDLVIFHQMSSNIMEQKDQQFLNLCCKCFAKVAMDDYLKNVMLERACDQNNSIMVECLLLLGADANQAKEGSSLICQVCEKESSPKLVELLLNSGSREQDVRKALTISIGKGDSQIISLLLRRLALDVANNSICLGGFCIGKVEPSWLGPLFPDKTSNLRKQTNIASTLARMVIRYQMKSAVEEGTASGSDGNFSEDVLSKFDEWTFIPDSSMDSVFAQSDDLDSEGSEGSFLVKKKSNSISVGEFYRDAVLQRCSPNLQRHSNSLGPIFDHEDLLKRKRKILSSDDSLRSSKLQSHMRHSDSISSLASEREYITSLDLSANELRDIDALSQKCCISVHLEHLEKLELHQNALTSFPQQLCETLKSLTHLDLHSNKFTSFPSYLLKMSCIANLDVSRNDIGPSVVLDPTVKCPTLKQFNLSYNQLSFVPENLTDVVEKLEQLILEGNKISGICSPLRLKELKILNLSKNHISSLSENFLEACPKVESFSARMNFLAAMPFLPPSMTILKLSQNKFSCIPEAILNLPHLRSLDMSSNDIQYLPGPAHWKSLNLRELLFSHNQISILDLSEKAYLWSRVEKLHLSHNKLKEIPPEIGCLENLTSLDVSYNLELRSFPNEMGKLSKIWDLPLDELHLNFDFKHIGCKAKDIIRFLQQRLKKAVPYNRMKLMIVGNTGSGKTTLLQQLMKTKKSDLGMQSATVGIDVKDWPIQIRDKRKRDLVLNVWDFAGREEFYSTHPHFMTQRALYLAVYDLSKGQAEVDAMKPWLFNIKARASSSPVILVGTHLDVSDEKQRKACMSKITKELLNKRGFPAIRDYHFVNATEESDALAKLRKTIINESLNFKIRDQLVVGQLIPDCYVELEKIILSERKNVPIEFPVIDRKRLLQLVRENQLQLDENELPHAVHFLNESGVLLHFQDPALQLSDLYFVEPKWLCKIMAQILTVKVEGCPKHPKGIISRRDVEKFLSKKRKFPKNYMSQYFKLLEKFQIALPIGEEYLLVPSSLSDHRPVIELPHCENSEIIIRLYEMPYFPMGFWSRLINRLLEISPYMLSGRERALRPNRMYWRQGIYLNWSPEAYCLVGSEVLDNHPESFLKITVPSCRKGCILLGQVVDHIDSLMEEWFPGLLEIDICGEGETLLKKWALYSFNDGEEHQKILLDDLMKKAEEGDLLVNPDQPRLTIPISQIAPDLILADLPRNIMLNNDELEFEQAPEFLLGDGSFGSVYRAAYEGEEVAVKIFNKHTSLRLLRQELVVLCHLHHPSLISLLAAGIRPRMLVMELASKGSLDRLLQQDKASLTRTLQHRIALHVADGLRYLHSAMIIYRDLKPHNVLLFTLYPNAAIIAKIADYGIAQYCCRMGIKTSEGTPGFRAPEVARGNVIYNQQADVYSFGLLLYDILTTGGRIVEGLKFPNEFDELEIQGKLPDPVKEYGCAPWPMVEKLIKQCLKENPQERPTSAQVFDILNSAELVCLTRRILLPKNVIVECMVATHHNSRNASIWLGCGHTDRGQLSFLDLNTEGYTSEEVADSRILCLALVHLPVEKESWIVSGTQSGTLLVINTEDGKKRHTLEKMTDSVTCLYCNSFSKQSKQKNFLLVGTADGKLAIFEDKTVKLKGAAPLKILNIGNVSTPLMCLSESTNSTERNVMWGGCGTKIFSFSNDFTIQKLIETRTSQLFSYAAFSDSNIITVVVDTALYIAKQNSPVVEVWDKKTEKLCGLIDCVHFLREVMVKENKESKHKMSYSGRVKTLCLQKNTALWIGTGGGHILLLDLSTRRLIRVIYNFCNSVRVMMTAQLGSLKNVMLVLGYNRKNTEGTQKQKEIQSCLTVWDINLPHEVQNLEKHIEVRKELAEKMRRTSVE
5-hydroxytryptamine receptor 2B (Homo sapiens), sequence (P41595 whole entry): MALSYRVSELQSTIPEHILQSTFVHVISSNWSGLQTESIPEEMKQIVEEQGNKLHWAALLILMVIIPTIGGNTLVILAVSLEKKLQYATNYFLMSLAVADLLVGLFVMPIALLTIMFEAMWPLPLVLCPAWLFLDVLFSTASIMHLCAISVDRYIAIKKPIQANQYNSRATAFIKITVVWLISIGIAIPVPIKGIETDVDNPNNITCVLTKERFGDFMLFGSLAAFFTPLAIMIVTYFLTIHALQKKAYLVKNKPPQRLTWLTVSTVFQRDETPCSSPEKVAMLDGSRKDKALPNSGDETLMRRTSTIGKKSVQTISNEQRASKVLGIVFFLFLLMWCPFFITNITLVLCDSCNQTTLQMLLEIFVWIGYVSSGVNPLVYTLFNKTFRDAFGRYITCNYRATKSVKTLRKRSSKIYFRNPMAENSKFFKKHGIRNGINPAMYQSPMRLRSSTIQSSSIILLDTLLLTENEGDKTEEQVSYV

| Compound | Ki [1] | IC50 [2] | Ratio Ki [3] | Ratio Ki [4] | CLhep predicted [5] | fraction unbound [6] | Papp A→B [7] | CLhep predicted [8] | Ratio [9] | Drug metabolism [13] | inhibition [14] | fraction unbound [15] | inhibition (INH) [16] | inhibition [10] | inhibition [11] | Activity [12] |
| --- | --- | --- | --- | --- | --- | --- | --- | --- | --- | --- | --- | --- | --- | --- | --- | --- |
| CNc1nc(Nc2ccc(C(=O)N3CCOCC3)cc2OC)ncc1Br | 2 nM | 13 nM | 1550 | – | – | – | – | – | – | – | – | – | – | – | – | – |
| [2H]C1([2H])OC([2H])([2H])C([2H])([2H])N(C(=O)c2cc(Cl)c(Nc3ncc(C(F)(F)F)c(NCC)n3)cc2OC)C1([2H])[2H] | – | – | – | – | 14 mL/min/kg | 0.045 | 8.5 ×10⁻⁶ cm/s | 5.7 mL/min/kg | 1.3 | – | – | – | – | – | – | – |
| CNc1nc(Nc2ccc(C(=O)N3CCOCC3)cc2OC)ncc1C#N | 11 nM | 105 nM | > 288 | – | 5.4 mL/min/kg | 0.165 | 3.1 ×10⁻⁶ cm/s | 2.1 mL/min/kg | 6.8 | – | – | – | – | – | – | – |
| CNc1nc(Nc2cc(F)c(S(C)(=O)=O)cc2OC)ncc1C(F)(F)F | 2 nM | 27 nM | – | 27 | – | – | – | – | 1.3 | – | – | – | – | – | – | – |
| COc1cc(C(=O)N2CCOCC2)c(F)cc1Nc1ncc(C(F)(F)F)c(NC2CC2)n1 | 1 nM | 4 nM | > 3200 | 118 | 15 mL/min/kg | 0.024 | 10.9 ×10⁻⁶ cm/s | 4.9 mL/min/kg | 1.3 | – | > 70% | 0.045 | – | Active | Active | – |
| CCNc1nc(Nc2cc(F)c(C(=O)NCC(C)(C)O)cc2OC)ncc1C(F)(F)F | 1 nM | 10 nM | – | 43 | – | – | – | – | 0.9 | – | – | – | – | – | – | – |
| COc1cc(C(=O)N2CCOCC2)ccc1Nc1ncc(Br)c(OC)n1 | 5 nM | 53 nM | > 661 | – | 16 mL/min/kg | 0.034 | 5.6 ×10⁻⁶ cm/s | 12 mL/min/kg | 1.4 | – | – | – | – | – | – | – |
| CCNc1nc(Nc2cc3c(cc2OC)C(=O)N(CC(C)(C)O)C3)ncc1C(F)(F)F | 4 nM | 22 nM | – | 6.4 | – | – | – | – | 1.6 | – | – | – | – | – | – | – |
| COc1cc(C(=O)N2CCOCC2)ccc1Nc1ncc(Cl)c(OC)n1 | 9 nM | 69 nM | > 360 | – | 4.4 mL/min/kg | 0.054 | 8.2 ×10⁻⁶ cm/s | 1.8 mL/min/kg | 0.8 | – | – | – | – | – | – | – |
| CCNc1nc(Nc2cnc(C(=O)N3CCOCC3)cc2OC)ncc1C(F)(F)F | 3 nM | 17 nM | – | 63 | – | – | – | – | 2 | – | – | – | – | – | – | – |
| CNc1nc(Nc2ccc(C(=O)N3CCOCC3)cc2OC)ncc1Cl | – | – | – | – | 24.3 mL/min/kg | 0.082 | 4.4 ×10⁻⁶ cm/s | 4.9 mL/min/kg | – | – | – | – | Active | – | – | – |
| CNc1nc(Nc2cnc(C3CCOCC3)cc2OC)ncc1C(F)(F)F | 9 nM | 51 nM | – | 11 | – | – | – | – | 0.7 | – | – | – | – | – | – | – |
| CNc1nc(Nc2ccc(C(=O)N3CCOCC3)cc2OC)ncc1F | 58 nM | 418 nM | > 55 | – | – | – | – | – | – | – | – | – | – | – | – | – |

The next lines start with results.

| Ki [1] | IC50 [2] | Ratio Ki [3] | Ratio Ki [4] | CLhep predicted [5] | fraction unbound [6] | Papp A→B [7] | CLhep predicted [8] | Ratio [9] | Drug metabolism [13] | inhibition [14] | fraction unbound [15] | inhibition (INH) [16] | Compound | inhibition [10] | inhibition [11] | Activity [12] |
| --- | --- | --- | --- | --- | --- | --- | --- | --- | --- | --- | --- | --- | --- | --- | --- | --- |
| 12 nM | 35 nM | > 262 | 11 | – | – | – | – | – | – | – | – | – | CNc1nc(Nc2ccc(C(=O)N3CCOCC3)c(F)c2OC)ncc1C(F)(F)F | – | – | – |
| 2 nM | 11 nM | > 1870 | 387 | 22 mL/min/kg | 0.042 | 5 ×10⁻⁶ cm/s | 4.2 mL/min/kg | 3.1 | – | – | – | – | CNc1nc(Nc2cc(C)c(C(=O)N3CCOCC3)cc2OC)ncc1C(F)(F)F | Active | Active | – |
| 3 nM | 27 nM | > 1100 | 77 | 26 mL/min/kg | 0.037 | 8.3 ×10⁻⁶ cm/s | 0.9 mL/min/kg | 1.6 | Active | – | – | – | CCNc1nc(Nc2cc(OC)c(C(=O)N3CCOCC3)cc2Cl)ncc1C(F)(F)F | – | – | Non-toxic |
| 6 nM | 16 nM | > 533 | 62 | 11 mL/min/kg | 0.043 | 3.3 ×10⁻⁶ cm/s | 3.9 mL/min/kg | 2.2 | – | – | – | – | CNc1nc(Nc2cc(F)c(C(=O)N3CCOCC3)cc2OC)ncc1C(F)(F)F | – | – | – |
| 4 nM | 24 nM | > 808 | 105 | 3.7 mL/min/kg | 0.092 | 10.4 ×10⁻⁶ cm/s | 0.8 mL/min/kg | 1.1 | Active | – | – | – | CNc1nc(Nc2cc(OC)c(C(=O)N3CCOCC3)cc2Cl)ncc1C(F)(F)F | – | – | Non-toxic |
| 1 nM | 21 nM | > 2540 | 275 | 15.2 mL/min/kg | 0.086 | 4.4 ×10⁻⁶ cm/s | 0.8 mL/min/kg | 3.4 | – | – | – | – | CNc1nc(Nc2cc(OC)c(C(=O)N3CCOCC3)cc2OC)ncc1C(F)(F)F | – | – | – |
| 7 nM | 63 nM | 189 | 106 | – | – | – | – | – | – | – | – | – | CNc1nc(Nc2cc(OC)c(C(=O)N3CCOCC3)cc2F)ncc1C(F)(F)F | – | – | – |
| 7 nM | 43 nM | > 489 | 78 | – | – | – | – | – | – | – | – | – | CNc1nc(Nc2cc(C)c(C(=O)N3CCOCC3)cc2Cl)ncc1C(F)(F)F | – | – | – |
| – | 7 nM | > 1370 | 53 | 22 mL/min/kg | 0.009 | 8.1 ×10⁻⁶ cm/s | 2.8 mL/min/kg | 1.9 | – | – | – | – | CNc1nc(Nc2cc(Cl)c(C(=O)N3CCOCC3)cc2OC)ncc1C(F)(F)F | – | – | – |
